# According to ChEMBL document CHEMBL2321753, “Synthesis and biological evaluation of radioiodinated quinacrine-based derivatives for SPECT imaging of Aβ plaques” (Eur J Med Chem, 2013):
# Columns and labels:
# Heart [1] = assay: Biodistribution in ddY mouse heart at 0.1 to 0.4 uCi, iv after 60 mins by gamma counting; type: ADME, organism-based; conditions: in vivo, 1 h
# How it was run: (§1)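 [125I]ligand (0.1–0.4 µCi) in 100 µL PBS (pH 7.4) containing 30 µL DMSO, injected into the tail vein of ddY mice (5 weeks, 22–25 g). Mice sacrificed at 2, 10, 30 and 60 min. Organs removed, weighed and gamma-counted. Values are % injected dose per gram, except stomach as % dose per organ. Mean (SD) of 3–6 mice per time point.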
# Pancreas [2] = assay: Biodistribution in ddY mouse pancreas at 0.1 to 0.4 uCi, iv after 60 mins by gamma counting; type: ADME, organism-based; conditions: in vivo, 1 h; how it was run: as §1
# Stomach [3] = assay: Biodistribution in ddY mouse stomach assessed per organ at 0.1 to 0.4 uCi, iv after 60 mins by gamma counting; type: ADME, organism-based; conditions: in vivo, 1 h; how it was run: as §1
# Lung [4] = assay: Biodistribution in ddY mouse lung at 0.1 to 0.4 uCi, iv after 60 mins by gamma counting; type: ADME, organism-based; conditions: in vivo, 1 h; how it was run: as §1
# Spleen [5] = assay: Biodistribution in ddY mouse spleen at 0.1 to 0.4 uCi, iv after 60 mins by gamma counting; type: ADME, organism-based; conditions: in vivo, 1 h; how it was run: as §1
# Intestine [6] = assay: Biodistribution in ddY mouse intestine at 0.1 to 0.4 uCi, iv after 60 mins by gamma counting; type: ADME, organism-based; conditions: in vivo, 1 h; how it was run: as §1
# Kidney [7] = assay: Biodistribution in ddY mouse kidney at 0.1 to 0.4 uCi, iv after 60 mins by gamma counting; type: ADME, organism-based; conditions: in vivo, 1 h; how it was run: as §1
# Liver [8] = assay: Biodistribution in ddY mouse liver at 0.1 to 0.4 uCi, iv after 60 mins by gamma counting; type: ADME, organism-based; conditions: in vivo, 1 h; how it was run: as §1
# Brain [9] = assay: Biodistribution in ddY mouse brain at 0.1 to 0.4 uCi, iv after 60 mins by gamma counting; type: ADME, organism-based; conditions: in vivo, 1 h; how it was run: as §1
# Blood [10] = assay: Biodistribution in ddY mouse blood at 0.1 to 0.4 uCi, iv after 60 mins by gamma counting; type: ADME, organism-based; conditions: in vivo, 1 h; how it was run: as §1
# Heart [11] = assay: Biodistribution in ddY mouse heart at 0.1 to 0.4 uCi, iv after 30 mins by gamma counting; type: ADME, organism-based; conditions: in vivo, 0.5 h; how it was run: as §1
# Pancreas [12] = assay: Biodistribution in ddY mouse pancreas at 0.1 to 0.4 uCi, iv after 30 mins by gamma counting; type: ADME, organism-based; conditions: in vivo, 0.5 h; how it was run: as §1
# Stomach [13] = assay: Biodistribution in ddY mouse stomach assessed per organ at 0.1 to 0.4 uCi, iv after 30 mins by gamma counting; type: ADME, organism-based; conditions: in vivo, 0.5 h; how it was run: as §1
# Lung [14] = assay: Biodistribution in ddY mouse lung at 0.1 to 0.4 uCi, iv after 30 mins by gamma counting; type: ADME, organism-based; conditions: in vivo, 0.5 h; how it was run: as §1
# Spleen [15] = assay: Biodistribution in ddY mouse spleen at 0.1 to 0.4 uCi, iv after 30 mins by gamma counting; type: ADME, organism-based; conditions: in vivo, 0.5 h; how it was run: as §1
# Intestine [16] = assay: Biodistribution in ddY mouse intestine at 0.1 to 0.4 uCi, iv after 30 mins by gamma counting; type: ADME, organism-based; conditions: in vivo, 0.5 h; how it was run: as §1
# Kidney [17] = assay: Biodistribution in ddY mouse kidney at 0.1 to 0.4 uCi, iv after 30 mins by gamma counting; type: ADME, organism-based; conditions: in vivo, 0.5 h; how it was run: as §1
# Liver [18] = assay: Biodistribution in ddY mouse liver at 0.1 to 0.4 uCi, iv after 30 mins by gamma counting; type: ADME, organism-based; conditions: in vivo, 0.5 h; how it was run: as §1
# Brain [19] = assay: Biodistribution in ddY mouse brain at 0.1 to 0.4 uCi, iv after 30 mins by gamma counting; type: ADME, organism-based; conditions: in vivo, 0.5 h; how it was run: as §1
# Blood [20] = assay: Biodistribution in ddY mouse blood at 0.1 to 0.4 uCi, iv after 30 mins by gamma counting; type: ADME, organism-based; conditions: in vivo, 0.5 h; how it was run: as §1
# Heart [21] = assay: Biodistribution in ddY mouse heart at 0.1 to 0.4 uCi, iv after 10 mins by gamma counting; type: ADME, organism-based; conditions: in vivo; how it was run: as §1
# Pancreas [22] = assay: Biodistribution in ddY mouse pancreas at 0.1 to 0.4 uCi, iv after 10 mins by gamma counting; type: ADME, organism-based; conditions: in vivo; how it was run: as §1
# Stomach [23] = assay: Biodistribution in ddY mouse stomach assessed per organ at 0.1 to 0.4 uCi, iv after 10 mins by gamma counting; type: ADME, organism-based; conditions: in vivo; how it was run: as §1
# Lung [24] = assay: Biodistribution in ddY mouse lung at 0.1 to 0.4 uCi, iv after 10 mins by gamma counting; type: ADME, organism-based; conditions: in vivo; how it was run: as §1
# Spleen [25] = assay: Biodistribution in ddY mouse spleen at 0.1 to 0.4 uCi, iv after 10 mins by gamma counting; type: ADME, organism-based; conditions: in vivo; how it was run: as §1
# Intestine [26] = assay: Biodistribution in ddY mouse intestine at 0.1 to 0.4 uCi, iv after 10 mins by gamma counting; type: ADME, organism-based; conditions: in vivo; how it was run: as §1
# Liver [27] = assay: Biodistribution in ddY mouse liver at 0.1 to 0.4 uCi, iv after 10 mins by gamma counting; type: ADME, organism-based; conditions: in vivo; how it was run: as §1
# Kidney [28] = assay: Biodistribution in ddY mouse kidney at 0.1 to 0.4 uCi, iv after 10 mins by gamma counting; type: ADME, organism-based; conditions: in vivo; how it was run: as §1
# Brain [29] = assay: Biodistribution in ddY mouse brain at 0.1 to 0.4 uCi, iv after 10 mins by gamma counting; type: ADME, organism-based; conditions: in vivo; how it was run: as §1
# Blood [30] = assay: Biodistribution in ddY mouse blood at 0.1 to 0.4 uCi, iv after 10 mins by gamma counting; type: ADME, organism-based; conditions: in vivo; how it was run: as §1
# Pancreas [31] = assay: Biodistribution in ddY mouse pancreas at 0.1 to 0.4 uCi, iv after 2 mins by gamma counting; type: ADME, organism-based; conditions: in vivo; how it was run: as §1
# Heart [32] = assay: Biodistribution in ddY mouse heart at 0.1 to 0.4 uCi, iv after 2 mins by gamma counting; type: ADME, organism-based; conditions: in vivo; how it was run: as §1
# Stomach [33] = assay: Biodistribution in ddY mouse stomach assessed per organ at 0.1 to 0.4 uCi, iv after 2 mins by gamma counting; type: ADME, organism-based; conditions: in vivo; how it was run: as §1
# Lung [34] = assay: Biodistribution in ddY mouse lung at 0.1 to 0.4 uCi, iv after 2 mins by gamma counting; type: ADME, organism-based; conditions: in vivo; how it was run: as §1
# Intestine [35] = assay: Biodistribution in ddY mouse intestine at 0.1 to 0.4 uCi, iv after 2 mins by gamma counting; type: ADME, organism-based; conditions: in vivo; how it was run: as §1
# Spleen [36] = assay: Biodistribution in ddY mouse spleen at 0.1 to 0.4 uCi, iv after 2 mins by gamma counting; type: ADME, organism-based; conditions: in vivo; how it was run: as §1
# Kidney [37] = assay: Biodistribution in ddY mouse kidney at 0.1 to 0.4 uCi, iv after 2 mins by gamma counting; type: ADME, organism-based; conditions: in vivo; how it was run: as §1
# Liver [38] = assay: Biodistribution in ddY mouse liver at 0.1 to 0.4 uCi, iv after 2 mins by gamma counting; type: ADME, organism-based; conditions: in vivo; how it was run: as §1
# Blood [39] = assay: Biodistribution in ddY mouse blood at 0.1 to 0.4 uCi, iv after 2 mins by gamma counting; type: ADME, organism-based; conditions: in vivo; how it was run: as §1
# Brain [40] = assay: Biodistribution in ddY mouse brain at 0.1 to 0.4 uCi, iv after 2 mins by gamma counting; type: ADME, organism-based; conditions: in vivo; how it was run: as §1
# [41] = n-octanol-sodium phosphate buffer partition co-efficient, log D of the compound at pH 7.4 by shake flask method; type: physicochemical
# How it was run: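 Shake-flask partition between n-octanol and sodium phosphate buffer, pH 7.4, shaken 10 min at room temperature, then centrifuged. Weighed 0.5 mL samples of each layer counted. log D from the ratio of cpm per gram of octanol to cpm per gram of buffer; n = 3.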
# [42] = target: Amyloid-beta precursor protein (Homo sapiens, UniProt P05067); assay: Displacement of [125I]IMPY from amyloid beta (1 to 42) (unknown origin) after 3 hrs by gamma counting
# How it was run: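 Filtered through GF/B filters and bound radioactivity gamma-counted. IC50 from displacement curves of three independent experiments; Ki calculated with the Cheng–Prusoff equation.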
# Sequence of Amyloid-beta precursor protein (P05067 whole entry): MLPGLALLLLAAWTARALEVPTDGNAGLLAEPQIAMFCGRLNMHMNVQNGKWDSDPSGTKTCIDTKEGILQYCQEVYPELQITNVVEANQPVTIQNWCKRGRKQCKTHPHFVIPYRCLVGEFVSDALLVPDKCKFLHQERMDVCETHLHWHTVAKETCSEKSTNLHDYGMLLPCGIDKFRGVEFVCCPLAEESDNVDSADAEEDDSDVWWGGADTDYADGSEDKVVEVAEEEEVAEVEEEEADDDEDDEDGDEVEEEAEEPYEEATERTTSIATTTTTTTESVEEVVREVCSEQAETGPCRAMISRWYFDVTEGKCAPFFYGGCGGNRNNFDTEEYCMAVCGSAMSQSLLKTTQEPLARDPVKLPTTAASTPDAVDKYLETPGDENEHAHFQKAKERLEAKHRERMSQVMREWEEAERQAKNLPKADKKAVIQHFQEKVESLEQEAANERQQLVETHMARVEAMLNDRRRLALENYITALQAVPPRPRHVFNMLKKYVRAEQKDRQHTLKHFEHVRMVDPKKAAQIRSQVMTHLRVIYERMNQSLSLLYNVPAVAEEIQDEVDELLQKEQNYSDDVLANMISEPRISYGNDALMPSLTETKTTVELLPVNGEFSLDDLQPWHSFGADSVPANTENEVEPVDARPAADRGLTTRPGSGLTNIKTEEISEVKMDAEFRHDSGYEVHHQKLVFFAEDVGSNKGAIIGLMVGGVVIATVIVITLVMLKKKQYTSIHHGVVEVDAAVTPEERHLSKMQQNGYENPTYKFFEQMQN
compound,measurement,setting,value
COc1ccc2nc3cc([125I])ccc3c(N)c2c1,Drug uptake,Heart [1],0.49 % ID/g
same,Drug uptake,Pancreas [2],0.76 % ID/g
same,Drug uptake,Stomach [3],1.74 %ID
same,Drug uptake,Lung [4],1.4 % ID/g
same,Drug uptake,Spleen [5],3.28 % ID/g
same,Drug uptake,Intestine [6],11.2 % ID/g
same,Drug uptake,Kidney [7],3.58 % ID/g
same,Drug uptake,Liver [8],2.84 % ID/g
same,Drug uptake,Brain [9],0.19 % ID/g
same,Drug uptake,Blood [10],0.49 % ID/g
same,Drug uptake,Heart [11],2.26 % ID/g
same,Drug uptake,Pancreas [12],4.98 % ID/g
same,Drug uptake,Stomach [13],6.66 %ID
same,Drug uptake,Lung [14],5.04 % ID/g
same,Drug uptake,Spleen [15],10.6 % ID/g
same,Drug uptake,Intestine [16],17.49 % ID/g
same,Drug uptake,Kidney [17],12.64 % ID/g
same,Drug uptake,Liver [18],8.4 % ID/g
same,Drug uptake,Brain [19],1.27 % ID/g
same,Drug uptake,Blood [20],1.46 % ID/g
same,Drug uptake,Heart [21],4.57 % ID/g
same,Drug uptake,Pancreas [22],11.52 % ID/g
same,Drug uptake,Stomach [23],6.58 %ID
same,Drug uptake,Lung [24],14.29 % ID/g
same,Drug uptake,Spleen [25],14.65 % ID/g
same,Drug uptake,Intestine [26],14.19 % ID/g
same,Drug uptake,Liver [27],14.79 % ID/g
same,Drug uptake,Kidney [28],22.51 % ID/g
same,Drug uptake,Brain [29],3.16 % ID/g
same,Drug uptake,Blood [30],2.09 % ID/g
same,Drug uptake,Pancreas [31],4.34 % ID/g
same,Drug uptake,Heart [32],4.46 % ID/g
same,Drug uptake,Stomach [33],0.99 %ID
same,Drug uptake,Lung [34],9.91 % ID/g
same,Drug uptake,Intestine [35],1.86 % ID/g
same,Drug uptake,Spleen [36],4.7 % ID/g
same,Drug uptake,Kidney [37],9.81 % ID/g
same,Drug uptake,Liver [38],6.24 % ID/g
same,Drug uptake,Blood [39],1.15 % ID/g
same,Drug uptake,Brain [40],1.35 % ID/g
same,logD,[41],2.13
COc1c2ccc([125I])cc2nc2ccc(N(C)C)cc12,Drug uptake,Heart [1],2.38 % ID/g
same,Drug uptake,Pancreas [2],1.14 % ID/g
same,Drug uptake,Stomach [3],4.33 %ID
same,Drug uptake,Lung [4],3.87 % ID/g
same,Drug uptake,Spleen [5],2.43 % ID/g
same,Drug uptake,Intestine [6],11.2 % ID/g
same,Drug uptake,Kidney [7],4.81 % ID/g
same,Drug uptake,Liver [8],10.79 % ID/g
same,Drug uptake,Brain [9],0.71 % ID/g
same,Drug uptake,Blood [10],5.17 % ID/g
same,Drug uptake,Heart [11],4.09 % ID/g
same,Drug uptake,Pancreas [12],2.29 % ID/g
same,Drug uptake,Stomach [13],4.2 %ID
same,Drug uptake,Lung [14],6.67 % ID/g
same,Drug uptake,Spleen [15],5.4 % ID/g
same,Drug uptake,Intestine [16],17.49 % ID/g
same,Drug uptake,Kidney [17],10.72 % ID/g
same,Drug uptake,Liver [18],18.54 % ID/g
same,Drug uptake,Brain [19],1.6 % ID/g
same,Drug uptake,Blood [20],6.52 % ID/g
same,Drug uptake,Heart [21],3.78 % ID/g
same,Drug uptake,Pancreas [22],2.47 % ID/g
same,Drug uptake,Stomach [23],5.1 %ID
same,Drug uptake,Lung [24],6.66 % ID/g
same,Drug uptake,Spleen [25],4.07 % ID/g
same,Drug uptake,Intestine [26],14.19 % ID/g
same,Drug uptake,Liver [27],20.71 % ID/g
same,Drug uptake,Kidney [28],8.99 % ID/g
same,Drug uptake,Brain [29],1.96 % ID/g
same,Drug uptake,Blood [30],7 % ID/g
same,Drug uptake,Pancreas [31],4.11 % ID/g
same,Drug uptake,Heart [32],5.83 % ID/g
same,Drug uptake,Stomach [33],1.83 %ID
same,Drug uptake,Lung [34],7.17 % ID/g
same,Drug uptake,Intestine [35],1.86 % ID/g
same,Drug uptake,Spleen [36],5.09 % ID/g
same,Drug uptake,Kidney [37],10.94 % ID/g
same,Drug uptake,Liver [38],20.78 % ID/g
same,Drug uptake,Blood [39],8.34 % ID/g
same,Drug uptake,Brain [40],2.09 % ID/g
same,logD,[41],1.81
COc1c2ccc(I)cc2nc2ccc(N(C)C)cc12,Ki,[42],30 nM
COc1ccc2nc3cc(I)ccc3c(N(C)C)c2c1,Ki,[42],121 nM
COc1ccc2nc3cc(I)ccc3c(N)c2c1,Ki,[42],83.5 nM
